{"source": "ChEMBL document CHEMBL1159037", "about": "“Synthesis and biological evaluation of novel allophenylnorstatine-based HIV-1 protease inhibitors incorporating high affinity P2-ligands” (Bioorg Med Chem Lett, 2010)", "key": {"Protease": {"biological_target": "Protease (Human immunodeficiency virus 1, UniProt Q9YQ12)", "sequence (Q9YQ12 whole entry)": "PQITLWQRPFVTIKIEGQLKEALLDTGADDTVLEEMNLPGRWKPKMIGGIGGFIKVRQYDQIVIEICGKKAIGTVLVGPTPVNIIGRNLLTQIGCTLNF", "test": "Inhibition of HIV1 protease"}, "[1]": {"tested_on": "Human immunodeficiency virus 1", "test": "Antiviral activity against HIV1 LAI in human MT2 cells after 7 days by MTT assay", "type": "functional, organism-based", "details": "Human immunodeficiency virus 1, LAI, MT2, 168 h", "outline": "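Human T-lymphoid MT-2 cells were exposed to 100 TCID50 of HIV-1LAI and cultured in the presence of each protease inhibitor. IC50 was determined by MTT assay. Values are means of at least three experiments.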"}, "[2]": {"tested_on": "Human immunodeficiency virus 1", "test": "Antiviral activity against multi drug-resistant HIV1 isolate of subtype C in PHA-stimulated human PBMC assessed as inhibition of p24 antigen production", "type": "functional, organism-based", "details": "Human immunodeficiency virus 1, isolate C"}, "[3]": {"tested_on": "Human immunodeficiency virus 1", "test": "Antiviral activity against multi drug-resistant HIV1 isolate of subtype G in PHA-stimulated human PBMC assessed as inhibition of p24 antigen production", "type": "functional, organism-based", "details": "Human immunodeficiency virus 1, isolate G"}, "[4]": {"tested_on": "Human immunodeficiency virus 1", "test": "Antiviral activity against multi drug-resistant HIV1 isolate of subtype TM in PHA-stimulated human PBMC assessed as inhibition of p24 antigen production", "type": "functional, organism-based", "details": "Human immunodeficiency virus 1, isolate TM"}, "[5]": {"tested_on": "Human immunodeficiency virus 1", "test": "Antiviral activity against multi drug-resistant HIV1 isolate of subtype MM in PHA-stimulated human PBMC assessed as inhibition of p24 antigen production", "type": "functional, organism-based", "details": "Human immunodeficiency virus 1, isolate MM"}, "[6]": {"tested_on": "Human immunodeficiency virus 1", "test": "Antiviral activity against wild type HIV1 isolate ERS104pre in PHA-stimulated human PBMC assessed as inhibition of p24 antigen production", "type": "functional, organism-based", "details": "Human immunodeficiency virus 1, isolate ERS104pre"}, "[7]": {"tested_on": "Human immunodeficiency virus 1", "test": "Ratio of IC50 for multi drug-resistant HIV1 isolate of subtype C to IC50 for wild type HIV1 isolate ERS104pre", "type": "functional", "outline": "(§1)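 Each assay run in duplicate; values are means (±1 SD) from two or three independent experiments. Fold change is the IC50 against each drug-resistant isolate divided by the IC50 against wild-type HIV-1 ERS104pre.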"}, "[8]": {"tested_on": "Human immunodeficiency virus 1", "test": "Ratio of IC50 for multi drug-resistant HIV1 isolate of subtype G to IC50 for wild type HIV1 isolate ERS104pre", "type": "functional", "outline": "as §1"}, "[9]": {"tested_on": "Human immunodeficiency virus 1", "test": "Ratio of IC50 for multi drug-resistant HIV1 isolate of subtype TM to IC50 for wild type HIV1 isolate ERS104pre", "type": "functional", "outline": "as §1"}, "[10]": {"tested_on": "Human immunodeficiency virus 1", "test": "Ratio of IC50 for multi drug-resistant HIV1 isolate of subtype MM to IC50 for wild type HIV1 isolate ERS104pre", "type": "functional", "outline": "as §1"}, "[11]": {"tested_on": "Human immunodeficiency virus 1", "test": "Ratio of IC50 for multi drug-resistant HIV1 isolate of subtype JSL to IC50 for wild type HIV1 isolate ERS104pre", "type": "functional", "outline": "as §1"}, "[12]": {"tested_on": "Human immunodeficiency virus 1", "test": "Antiviral activity against multi drug-resistant HIV1 isolate of subtype JSL in PHA-stimulated human PBMC assessed as inhibition of p24 antigen production", "type": "functional, organism-based", "details": "Human immunodeficiency virus 1, isolate JSL"}}, "note": "pIC50, pKi: −log10 of the molar value."}
{"smiles": "Cc1cc(CO)ccc1CNC(=O)[C@H]1N(C(=O)[C@@H](O)[C@H](Cc2ccccc2)NC(=O)O[C@H]2CO[C@H]3OCC[C@H]32)CSC1(C)C", "values": [{"measurement": "pKi", "setting": "Protease", "value": 9.51}, {"measurement": "pIC50", "setting": "[1]", "value": 6.64}]}
{"smiles": "Cc1ccccc1CNC(=O)[C@H]1N(C(=O)[C@@H](O)[C@H](Cc2ccccc2)NC(=O)O[C@@H]2C[C@@H]3OCO[C@@H]3C2)CSC1(C)C", "values": [{"measurement": "pKi", "setting": "Protease", "value": 9.19}]}
{"smiles": "Cc1ccccc1CNC(=O)[C@H]1N(C(=O)[C@@H](O)[C@H](Cc2ccccc2)NC(=O)O[C@H]2CCOC2)CSC1(C)C", "values": [{"measurement": "pKi", "setting": "Protease", "value": 9.68}, {"measurement": "pIC50", "setting": "[1]", "value": 7.70}]}
{"smiles": "CC(C)CN(C[C@@H](O)[C@H](Cc1ccccc1)NC(=O)O[C@H]1CCOC1)S(=O)(=O)c1ccc(N)cc1", "values": [{"measurement": "pIC50", "setting": "[2]", "value": 6.46}, {"measurement": "pIC50", "setting": "[3]", "value": 6.41}, {"measurement": "pIC50", "setting": "[4]", "value": 6.39}, {"measurement": "pIC50", "setting": "[5]", "value": 6.50}, {"measurement": "pIC50", "setting": "[6]", "value": 7.35}, {"measurement": "Ratio IC50", "setting": "[7]", "value": 8}, {"measurement": "Ratio IC50", "setting": "[8]", "value": 9}, {"measurement": "Ratio IC50", "setting": "[9]", "value": 9}, {"measurement": "Ratio IC50", "setting": "[10]", "value": 7}, {"measurement": "Ratio IC50", "setting": "[11]", "value": 12}]}
{"smiles": "Cc1ccccc1CNC(=O)[C@H]1N(C[C@@H](O)[C@H](Cc2ccccc2)NC(=O)O[C@H]2CCOC2)CSC1(C)C", "values": [{"measurement": "pKi", "setting": "Protease", "value": 7.06}]}
{"smiles": "COC(=O)N[C@H](C(=O)N[C@@H](Cc1ccccc1)[C@@H](O)CN(Cc1ccc(-c2ccccn2)cc1)NC(=O)[C@@H](NC(=O)OC)C(C)(C)C)C(C)(C)C", "note": "[ATAZANAVIR]", "values": [{"measurement": "pIC50", "setting": "[2]", "value": 7.35}, {"measurement": "pIC50", "setting": "[3]", "value": 7.54}, {"measurement": "pIC50", "setting": "[4]", "value": 7.33}, {"measurement": "pIC50", "setting": "[5]", "value": 7.40}, {"measurement": "pIC50", "setting": "[12]", "value": 6.20}, {"measurement": "pIC50", "setting": "[6]", "value": 8.52}, {"measurement": "Ratio IC50", "setting": "[7]", "value": 15}, {"measurement": "Ratio IC50", "setting": "[8]", "value": 10}, {"measurement": "Ratio IC50", "setting": "[9]", "value": 16}, {"measurement": "Ratio IC50", "setting": "[10]", "value": 13}, {"measurement": "Ratio IC50", "setting": "[11]", "value": 212}]}
{"smiles": "COc1ccc(CNC(=O)[C@H]2N(C(=O)[C@@H](O)[C@H](Cc3ccccc3)NC(=O)O[C@H]3CO[C@H]4OCC[C@H]43)CSC2(C)C)c(C)c1", "values": [{"measurement": "pKi", "setting": "Protease", "value": 8.69}, {"measurement": "pIC50", "setting": "[1]", "value": 7.29}]}
{"smiles": "Cc1ccccc1CNC(=O)[C@H]1N(C(=O)[C@@H](O)[C@H](Cc2ccccc2)NC(=O)O[C@H]2CO[C@H]3OCC[C@H]32)CSC1(C)C", "values": [{"measurement": "pIC50", "setting": "[2]", "value": 7.21}, {"measurement": "pIC50", "setting": "[3]", "value": 7.54}, {"measurement": "pIC50", "setting": "[4]", "value": 7.19}, {"measurement": "pIC50", "setting": "[5]", "value": 7.38}, {"measurement": "pIC50", "setting": "[12]", "value": 6.63}, {"measurement": "pIC50", "setting": "[6]", "value": 7.51}, {"measurement": "Ratio IC50", "setting": "[7]", "value": 2}, {"measurement": "Ratio IC50", "setting": "[8]", "value": 1}, {"measurement": "Ratio IC50", "setting": "[9]", "value": 2}, {"measurement": "Ratio IC50", "setting": "[10]", "value": 1}, {"measurement": "Ratio IC50", "setting": "[11]", "value": 8}, {"measurement": "pKi", "setting": "Protease", "value": 11.28}, {"measurement": "pIC50", "setting": "[1]", "value": 8.05}]}
{"smiles": "Cc1ccccc1CNC(=O)[C@H]1N(C[C@@H](O)[C@H](Cc2ccccc2)NC(=O)O[C@H]2CO[C@H]3OCC[C@H]32)CSC1(C)C", "values": [{"measurement": "pKi", "setting": "Protease", "value": 8.59}]}
{"smiles": "Cc1ccccc1CNC(=O)[C@H]1N(C(=O)[C@@H](O)[C@H](Cc2ccccc2)NC(=O)O[C@@H]2C[C@@H]3CCO[C@@H]3C2)CSC1(C)C", "values": [{"measurement": "pKi", "setting": "Protease", "value": 9.54}, {"measurement": "pIC50", "setting": "[1]", "value": 7.89}]}
{"smiles": "Cc1ccccc1CNC(=O)[C@H]1N(C(=O)[C@@H](O)[C@H](Cc2ccccc2)NC(=O)O[C@@H]2CCOCOC2)CSC1(C)C", "values": [{"measurement": "pKi", "setting": "Protease", "value": 9.11}]}
{"smiles": "Cc1cc(N)ccc1CNC(=O)[C@H]1N(C(=O)[C@@H](O)[C@H](Cc2ccccc2)NC(=O)O[C@H]2CO[C@H]3OCC[C@H]32)CSC1(C)C", "values": [{"measurement": "pKi", "setting": "Protease", "value": 9.00}, {"measurement": "pIC50", "setting": "[1]", "value": 6.28}]}
